Results: ChEMBL document CHEMBL1131053, “Design, synthesis, and pharmacological evaluation of conformationally constrained analogues of N,N'-diaryl- and N-aryl-N-aralkylguanidines as potent inhibitors of neuronal Na+ channels” (J Med Chem, 1998)

Assays:
[1] = target: T1, Sodium channel protein type 2 subunit alpha (Rattus norvegicus, UniProt P04775); test: (§1) In vitro inhibition of [14C]- guanidinium influx in Chinese hamster ovary (CHO) cells expressing rat brain sodium channel type IIA (CNaIIA-1); type: cell-based
Glutamate NMDA receptor = test: Displacement of [3H]-MK-801 binding to N-methyl-D-aspartate glutamate receptor of rat brain membranes; type: cell membranes, Membrane
Procedure, shortened: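 Rat brain membrane suspension; inhibition of [3H]MK-801 binding at the NMDA receptor ion-channel site. IC50 taken from displacement curves, Ki reported. Means of at least three separate determinations ± SEM.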

Mus musculus [2] = test: Percent inhibition of convulsions in audiogenic DBA/2 mice at dose 2 mg/kg; type: functional
Procedure, shortened: (§2)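 Audiogenic DBA/2 mice of either sex, 6.5–12 g, 20–23 days old. Drug or vehicle (0.3 M mannitol, 10 mL/kg) given ip 30 min before a 12 kHz, 120 dB pure tone for 45 s or until respiratory arrest. % inhibition = (MRS control − MRS treatment)/MRS control × 100.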

[3] = target: T1, Sodium channel protein type 2 subunit alpha; test: as §1; type: functional, cell-based
[4] = In vitro inhibition of Calcium flux into brain synaptosomes (Values are means of at least three separate determinations); type: functional, subcellular, Rattus norvegicus
Procedure, shortened: (§3)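 45Ca2+ influx into brain synaptosomes depolarized by elevated K+, adapted from Nachsen and Blaustein. The rapid uptake component is measured, attributed to presynaptic neuronal (likely P-type) Ca2+ channels. Means of at least three determinations ± SEM unless otherwise indicated.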

Mus musculus [5] = test: Percent inhibition of convulsions in audiogenic DBA/2 mice at dose 10 mg/kg; type: functional; procedure, shortened: as §2
Mus musculus [6] = test: Percent inhibition of convulsions in audiogenic DBA/2 mice at dose 4 mg/kg; type: functional; procedure, shortened: as §2
Mus musculus [7] = test: Percent inhibition of convulsions in audiogenic DBA/2 mice at dose 20 mg/kg; type: functional; procedure, shortened: as §2
[8] = In vitro inhibition of Calcium flux into brain synaptosomes; type: functional, subcellular, Rattus norvegicus; procedure, shortened: as §3

T1 sequence (P04775 whole entry): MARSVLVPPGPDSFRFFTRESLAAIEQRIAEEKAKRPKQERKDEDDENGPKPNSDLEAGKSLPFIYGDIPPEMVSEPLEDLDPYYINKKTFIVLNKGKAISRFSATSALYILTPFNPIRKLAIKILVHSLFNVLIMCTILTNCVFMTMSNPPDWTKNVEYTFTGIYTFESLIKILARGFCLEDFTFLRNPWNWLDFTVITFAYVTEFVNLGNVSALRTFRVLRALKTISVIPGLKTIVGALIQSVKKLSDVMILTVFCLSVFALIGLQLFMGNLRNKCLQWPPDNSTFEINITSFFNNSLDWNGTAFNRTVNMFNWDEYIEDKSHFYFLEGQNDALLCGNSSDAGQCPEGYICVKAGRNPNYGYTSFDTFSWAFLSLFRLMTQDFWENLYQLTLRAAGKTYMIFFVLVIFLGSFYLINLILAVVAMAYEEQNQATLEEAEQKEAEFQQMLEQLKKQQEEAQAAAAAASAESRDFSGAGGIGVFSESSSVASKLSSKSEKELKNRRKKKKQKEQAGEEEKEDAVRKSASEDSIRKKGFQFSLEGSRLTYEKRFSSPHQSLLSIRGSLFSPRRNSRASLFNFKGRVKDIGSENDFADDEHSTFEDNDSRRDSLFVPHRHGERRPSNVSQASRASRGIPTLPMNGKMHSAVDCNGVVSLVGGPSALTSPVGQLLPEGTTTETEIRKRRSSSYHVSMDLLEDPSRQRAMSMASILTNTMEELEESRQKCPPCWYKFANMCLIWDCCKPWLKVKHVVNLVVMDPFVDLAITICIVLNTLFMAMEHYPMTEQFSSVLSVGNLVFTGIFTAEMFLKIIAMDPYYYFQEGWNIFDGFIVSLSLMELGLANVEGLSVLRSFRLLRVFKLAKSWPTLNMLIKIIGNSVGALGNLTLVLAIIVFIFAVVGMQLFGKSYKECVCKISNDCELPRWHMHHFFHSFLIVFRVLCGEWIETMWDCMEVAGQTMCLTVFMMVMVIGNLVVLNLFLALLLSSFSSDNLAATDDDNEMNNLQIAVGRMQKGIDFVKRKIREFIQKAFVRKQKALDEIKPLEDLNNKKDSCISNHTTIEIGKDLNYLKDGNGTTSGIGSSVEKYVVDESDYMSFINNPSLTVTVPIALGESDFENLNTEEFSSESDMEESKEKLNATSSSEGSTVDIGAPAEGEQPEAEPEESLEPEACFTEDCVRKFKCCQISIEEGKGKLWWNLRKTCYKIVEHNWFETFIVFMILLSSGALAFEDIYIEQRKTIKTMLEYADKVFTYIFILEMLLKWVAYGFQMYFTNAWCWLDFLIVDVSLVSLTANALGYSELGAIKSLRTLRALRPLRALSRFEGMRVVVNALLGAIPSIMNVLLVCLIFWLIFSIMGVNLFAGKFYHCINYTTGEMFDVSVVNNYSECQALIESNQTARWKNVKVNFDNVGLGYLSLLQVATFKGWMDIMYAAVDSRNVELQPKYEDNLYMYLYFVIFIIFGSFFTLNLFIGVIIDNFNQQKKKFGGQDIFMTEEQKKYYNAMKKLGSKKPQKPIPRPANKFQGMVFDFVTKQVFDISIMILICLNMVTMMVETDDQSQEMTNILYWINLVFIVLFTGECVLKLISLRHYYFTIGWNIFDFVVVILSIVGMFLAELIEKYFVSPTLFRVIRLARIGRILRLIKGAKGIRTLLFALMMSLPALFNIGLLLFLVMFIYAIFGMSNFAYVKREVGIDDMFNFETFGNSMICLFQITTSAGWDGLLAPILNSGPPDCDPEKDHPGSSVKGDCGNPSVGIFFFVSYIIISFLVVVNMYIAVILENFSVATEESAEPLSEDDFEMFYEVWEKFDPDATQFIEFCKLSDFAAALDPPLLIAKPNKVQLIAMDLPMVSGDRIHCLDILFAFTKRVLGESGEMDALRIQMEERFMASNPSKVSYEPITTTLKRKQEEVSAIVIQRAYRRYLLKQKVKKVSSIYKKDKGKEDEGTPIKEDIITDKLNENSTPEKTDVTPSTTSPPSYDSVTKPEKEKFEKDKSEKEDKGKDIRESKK

## N=C1N(c2ccccc2)CCCN1c1ccccc1
[1]
  IC50: > 25 µM

## CCC(C)c1ccc(N2CCCN(c3ccc(C(C)CC)cc3)C2=N)cc1 (configuration not stated)
Glutamate NMDA receptor
  Ki: 35.1 µM
Mus musculus [2]
  inhibition in vivo at 2 mg/kg: 41%
[3]
  IC50: 0.06 µM
[4]
  IC50: 0.39 µM
Mus musculus [5]
  inhibition in vivo at 10 mg/kg: 84%
Mus musculus [6]
  inhibition in vivo at 4 mg/kg: 75%

## N=C(N)N1c2ccccc2CCC1c1ccccc1 (configuration not stated)
[1]
  IC50: 17.5 µM

## CN(c1nc2ccccc2s1)C1CCN(C[C@H](O)COc2ccc(F)c(F)c2)CC1 [LUBELUZOLE]
[1]
  IC50: 0.26 µM
Mus musculus [7]
  inhibition in vivo at 20 mg/kg: 66%

## N=C(N)N(Cc1ccccc1)c1ccccc1
[1]
  IC50: 53 µM

## Nc1nnc(-c2cccc(Cl)c2Cl)c(N)n1 [LAMOTRIGINE]
Mus musculus [5]
  inhibition in vivo at 10 mg/kg: 71%

## c1ccc(NC2=NCCN2c2ccccc2)cc1
[1]
  IC50: > 25 µM

## CCC(C)c1ccc(N(C)C(=N)N(C)c2ccc(C(C)CC)cc2)cc1 (configuration not stated)
Glutamate NMDA receptor
  Ki: 3.34 µM
[3]
  IC50: 1 µM
[4]
  IC50: 2.5 µM
Mus musculus [7]
  inhibition in vivo at 20 mg/kg: 43%

## CC(C)c1ccc2c(c1)CCC(c1ccc(C(C)(C)C)cc1)N2C(=N)N (configuration not stated)
Glutamate NMDA receptor
  Ki: 3.84 µM
[3]
  IC50: 0.46 µM
[4]
  IC50: 0.9 µM
Mus musculus [5]
  inhibition in vivo at 10 mg/kg: 22%
Mus musculus [7]
  inhibition in vivo at 20 mg/kg: 80%

## COc1ccc(/N=C(\N)Nc2ccc3c4c(cccc24)CC3)c2ccccc12
Glutamate NMDA receptor
  Ki: 2.49 µM
[3]
  IC50: 1.64 µM
[4]
  IC50: 2.7 µM
Mus musculus [7]
  inhibition in vivo at 20 mg/kg: 21%

## N=C1N(c2ccccc2)CCN1c1ccccc1
[1]
  IC50: 14.7 µM

## CCC(C)c1ccc(NC(=N)Nc2ccc(C(C)CC)cc2)cc1 (configuration not stated)
Glutamate NMDA receptor
  Ki: 4.33 µM
Mus musculus [7]
  inhibition in vivo at 20 mg/kg: 69%

## NC1=NCC(c2ccccc2)N1c1ccccc1 (configuration not stated)
[1]
  IC50: > 24 µM

## CCC(C)c1ccc(N2CCN(c3ccc(C(C)CC)cc3)C2=N)cc1 (configuration not stated)
Glutamate NMDA receptor
  Ki: 13.5 µM
[3]
  IC50: 0.06 µM
Mus musculus [7]
  inhibition in vivo at 20 mg/kg: 58%

## CCOc1ccc(NC(=N)Nc2ccc(OCC)cc2)cc1
[1]
  IC50: 3.28 µM

## N/C1=N/c2ccc(cc2)OCCCCCOc2ccc(cc2)N1
[1]
  IC50: 2.9 µM

## N=C(N)N1Cc2ccccc2CCc2ccccc21
[1]
  IC50: 38 µM

## NC1=Nc2ccccc2CN1c1ccccc1
[1]
  IC50: 9.95 µM

## CCC(C)c1ccc(N(Cc2ccc(C(C)(C)C)cc2)C(=N)N)cc1 (configuration not stated)
Glutamate NMDA receptor
  Ki: 3.69 µM
[8]
  IC50: 2.4 µM
[1]
  IC50: 0.62 µM
Mus musculus [5]
  inhibition in vivo at 10 mg/kg: 44%
Mus musculus [7]
  inhibition in vivo at 20 mg/kg: 81%

## CCC(C)c1ccc(N2C(N)=NCC2c2ccc(C(C)C)cc2)cc1 (configuration not stated)
Glutamate NMDA receptor
  Ki: 4.41 µM
[8]
  IC50: 3.5 µM
[1]
  IC50: 1.8 µM
Mus musculus [7]
  inhibition in vivo at 20 mg/kg: 2%

## N=C(Nc1ccccc1)Nc1ccccc1
[3]
  IC50: > 14 µM
